PKD1 inh – inhibitors of human PKD1 kinase. Q15139. AID 797. 200,000 compounds, 0.056% hits. inhibition, % (test concentration not listed). PKD1 kinase fluorescence polarization assay
Target sequence (Q15139 whole entry, looked up): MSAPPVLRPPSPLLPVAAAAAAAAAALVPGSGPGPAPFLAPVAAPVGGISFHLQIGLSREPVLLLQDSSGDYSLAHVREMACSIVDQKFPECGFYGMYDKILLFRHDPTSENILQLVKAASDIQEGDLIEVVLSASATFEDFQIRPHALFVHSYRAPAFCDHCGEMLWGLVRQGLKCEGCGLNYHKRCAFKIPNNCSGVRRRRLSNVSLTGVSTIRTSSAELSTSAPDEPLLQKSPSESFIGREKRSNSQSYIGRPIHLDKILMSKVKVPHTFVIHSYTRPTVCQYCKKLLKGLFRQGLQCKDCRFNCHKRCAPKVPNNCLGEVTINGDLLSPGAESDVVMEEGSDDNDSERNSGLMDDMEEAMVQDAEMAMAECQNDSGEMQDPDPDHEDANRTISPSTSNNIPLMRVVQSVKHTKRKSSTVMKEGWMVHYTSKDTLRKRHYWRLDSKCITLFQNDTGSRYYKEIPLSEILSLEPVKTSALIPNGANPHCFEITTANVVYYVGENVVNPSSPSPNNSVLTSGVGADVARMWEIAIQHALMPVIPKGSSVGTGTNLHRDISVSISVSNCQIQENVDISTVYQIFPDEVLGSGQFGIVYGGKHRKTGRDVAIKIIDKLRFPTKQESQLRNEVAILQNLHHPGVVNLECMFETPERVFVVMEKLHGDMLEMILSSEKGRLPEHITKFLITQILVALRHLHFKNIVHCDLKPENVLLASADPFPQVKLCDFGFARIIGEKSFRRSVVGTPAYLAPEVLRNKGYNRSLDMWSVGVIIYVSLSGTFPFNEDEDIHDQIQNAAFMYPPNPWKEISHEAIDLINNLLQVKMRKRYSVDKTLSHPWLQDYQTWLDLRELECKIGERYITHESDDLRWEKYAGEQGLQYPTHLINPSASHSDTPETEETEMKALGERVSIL
Lmaj promast – Leishmania major promastigote growth inhibition. Leishmania major promastigotes, resazurin fluorescence viability. 200,000 compounds, 9% hits. inhibition, % at 10 µM;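 further: promastigotes grown with compound for 44 hours at 28 °C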
ABCB1 block – blocks JC-1 efflux by human ABCB1 transporter; CCRF-Adr cells, flow cytometry; 190,000 compounds, 0.067% hits; AID 1326; inhibition, % at 6.6 µM; in the data active means inhibition above about 40%;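 further: 0% = vehicle and 100% = reference inhibitor; higher value means more JC-1 retained so stronger ABCB1 efflux block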
Avidin bead fluor – compound fluoresces at 488/530 nm on avidin beads | 220,000 compounds, 0.38% hits | fluorescence (KMESF) at 10 µM | compound fluorescence 488/530 nm, flow cytometry; hits give high values; in the data active means fluorescence above about 47
GSH fluor – compound fluoresces at 488/530 nm on GSH beads; 190,000 compounds, 0.25% hits; AID 1776; fluorescence (KMESF) at 10 µM; GSH beads flow cytometry, compound fluorescence 488/530 nm; hits give high values; in the data active means fluorescence above about 89;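 further: glutathione beads carrying GST-tagged Bcl family fusion proteins plus one bare bead set; values are compound well signal with DMSO vehicle wells as background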
ABCG2 block – blocks JC-1 efflux by human ABCG2 transporter; inhibition, % at 6.6 µM; IgMXP3 cells, flow cytometry; AID 1325; 190,000 compounds, 0.1% hits; Q9UNQ0;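 active means inhibition above 80%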;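 further: 0% = DMSO and 100% = nicardipine control wells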
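test system = two drug-resistant human cell lines, ABCG2 and ABCB1 | amount = 3 million cells/mL final, two lines in 1:1 ratio | reagent = JC-1 transporter substrate | doses = one concentration, 6.6 µM final | incubation = 10 min at 25 °C | signal = flow cytometric JC-1 green MFI at 530 nm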
The depositor's hits bear a star; . = not tested or not shown. Shown is part of a subset that was picked to be rich in hits. Unless noted, no stated cut-off is given here; in the data, active means inhibition above about 50%; inactive means the rest.

SMILES	PKD1 inh	Lmaj promast	ABCB1 block	Avidin bead fluor	GSH fluor	ABCG2 block
Cc1cc(C)n(-c2nc3c(c(=O)n(C)c(=O)n3C)n2CC(O)COc2ccccc2C)n1 (configuration not stated)	-5	0	.	.	.	.
COC(=O)C1=CN(C(C)C)C=C(C(=O)OC)C1c1cccc(OC)c1	-9	15	0	4	5	1
Cc1ccc2cc(C)c3nnc(SCC(=O)Nc4nc5c(s4)CCCC5)n3c2c1C	1	0	2	10	63	6
CN(Cc1ccccc1)Cc1nc2c(c(=O)n(C)c(=O)n2C)n1Cc1ccc(F)cc1	-3	27	2	10	23	11
CCOC(=O)C1CCCN(Cc2ccccc2OCC)C1 (configuration not stated)	5	13	1	12	27	16
COC(=O)c1cnn2c(C(F)(F)F)cc(-c3ccc(F)cc3)nc12	-7	-6	0	21	29	1
O=C(C1CCCN(Cc2ccncc2)C1)N1CCc2ccccc2C1 (configuration not stated)	17	91*	0	36	25	-1
Cc1cc(Nc2ccc([N+](=O)[O-])cc2)nc2ccccc12	-1	-5	1	3	19	6
CC(NC(=O)Nc1ccccc1O)(C(F)(F)F)C(F)(F)F	-6	7	0	11	33	17
CC1CCN(CCCNC(=O)COc2cc(=O)n(C)c3ccccc23)CC1	-7	4	1	15	65	1
CSc1cccc(NC(=S)N(CCCN2CCCC2)Cc2cccs2)c1	2	99*	0	10	13	-1
Cc1[nH]c2ccccc2c1CCN(Cc1cccnc1)C(=S)Nc1cccc(F)c1	-9	100*	1	25	10	1
O=C(NNc1nc(-c2ccccc2)cs1)c1ccco1	7	67*	-1	9	10	-6
COc1cc(/C=N/NC(=O)c2ccc(N(C)S(=O)(=O)c3ccccc3)cc2)cc(OC)c1OC	-1	100*	2	5	9	8
Cc1ccc2nc(NC(=O)C3CCN(S(=O)(=O)c4cc([N+](=O)[O-])ccc4Cl)CC3)sc2c1	-6	99*	-1	10	5	-5
Fc1ccc(-n2cc(CNCCc3cccnc3)c(-c3ccccc3Cl)n2)cc1	-3	57*	1	9	11	0
O=C(Nc1ccc(S(=O)(=O)Nc2ncccn2)cc1)c1ccc(S(=O)(=O)N2CCCC2)cc1	-9	18	0	8	19	-1
O=C(NCc1ccc(OC(F)(F)F)cc1)C1CC(c2ccccc2C(F)(F)F)=NO1 (configuration not stated)	.	.	.	9	.	.
O=C(O)CCCCCCC1C(=O)NC(=O)N1CCC(O)C1CCCCC1 (configuration not stated)	1	-8	-2	.	18	-4
COc1ccccc1/C=C/C(=O)c1cc(Br)ccc1OC(=O)c1ccco1	6	60*	.	.	.	.
CCN1/C(=C/c2cc[n+](CCCS(=O)(=O)[O-])c3ccccc23)Sc2ccccc21	1	100*	0	11	11	1
O=C(NCCCN1CCOCC1)c1sc2cc(Cl)ccc2c1Cl	0	92*	0	8	14	40
CCC(=O)N1CCN(c2ccc(NC(=O)COc3ccccc3[N+](=O)[O-])cc2)CC1	-3	-5	2	10	24	9
CCc1n(CC(O)COC2CCCCC2)c2ccccc2[n+]1C (configuration not stated)	2	-2	1	8	20	3
O=C(CSc1nnc(-c2ccc(S(=O)(=O)N3CCCC3)cc2)o1)NCc1ccccc1	-12	99*	0	7	113*	9
SMILES	PKD1 inh	Lmaj promast	ABCB1 block	Avidin bead fluor	GSH fluor	ABCG2 block
Cc1ccc2c(c1)N(CC(=O)NCc1cccnc1)C(=O)CO2	-5	-4	2	6	15	25
Cc1cccc(Oc2ccc(S(=O)(=O)N3CCCCC3)cc2N)c1	-2	80*	0	9	17	0
O=C(Nc1ccc(Cc2ccncc2)cc1)c1ccc(S(=O)(=O)N2CCOCC2)cc1	-9	99*	0	35	12	0
COc1ccc(/C=C/C(=O)c2ccccc2)cc1COc1ccccc1F	3	62*	0	90*	11	-1
CCN(CC)C(=O)/C(=C\c1cccc([N+](=O)[O-])c1)NC(=O)c1ccco1	-2	1	0	3	6	2
COc1ccc(C=O)cc1COc1ccc([N+](=O)[O-])c(C)c1	-4	37	3	7	17	27
O=C(O)c1cn(C2CCCCC2)c2ccccc2c1=O	.	.	.	9	.	.
COc1ccc(S(=O)(=O)N2CCCC2C(=O)n2nc(C)cc2C)cc1 (configuration not stated)	-1	3	0	5	12	1
Cn1cc(Br)c(NS(=O)(=O)c2ccc(Cl)s2)n1	.	.	.	2	.	.
Cc1cccc(NC(=O)c2ccc(CN3CCc4ccccc4C3)cc2)c1C	-6	57*	1	9	9	9
Cc1ccc(NC(=O)c2ccco2)c(NC(=O)c2cccs2)c1	-4	72*	0	12	19	3
COc1cc(NCCC(=O)c2cccs2)c(OC)cc1Cl	-3	24	1	13	11	17
O=C(CNc1cc(S(=O)(=O)N2CCCC2)ccc1OCC(F)(F)F)Nc1cc(Cl)cc(Cl)c1	-8	-2	1	12	17	7
COc1cccc(NC(=S)N(CCCN2CCCC2)Cc2ccco2)c1	-1	44	0	11	11	-2
COc1c(C(CC(C)C)OC(C)=O)ccc2c1C(=O)OCc1cc(C)cc(O)c1O2 (configuration not stated)	.	.	.	7	.	.
O=C(/C(=C/c1ccc(Cl)cc1)c1nc2ccccc2[nH]1)c1ccccc1	-6	100*	0	5	25	0
Cc1cc2ncn(/N=C/c3ccc([N+](=O)[O-])o3)c2cc1C	-14	99*	0	19	22	1
COCCCNCCOCCOc1ccc(C)cc1[N+](=O)[O-]	-3	94*	0	9	24	1
COc1ccc(/C=C/CN2CCCC(C(=O)c3ccc(OC)c(F)c3)C2)cc1 (configuration not stated)	-4	82*	1	20	16	1
O=S(c1ccc2ccccc2c1)c1cnns1 (configuration not stated)	1	10	4	9	15	0

Bioassay records (PubChem BioAssay)
